Bioassay records: PubChem BioAssay, several laboratories
FAS TE block: FAS thioesterase (human) inhibition; P49327; recombinant FAS-TE, OMFH fluorogenic substrate, fluorescence endpoint; inhibition, % at 15 µM; 0.67% of 360,000 active; AID 602261;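 active means compounds whose normalised, plate-corrected inhibition of enzyme fluorescence in the single-dose primary screen is 50% or more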;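 further: 0% = DMSO with enzyme and 100% = substrate without enzyme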
ALR H2O2 inh: inhibitors of human sulfhydryl oxidase ALR | P55789 | purified ALR, DTT oxidation, H2O2 HRP-luminol luminescence | inhibition, % (concentration not given with the values) | 3.8% of 290,000 active | AID 485317;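 active means mean replicate inhibition above about 79%, with every replicate also reaching it, limit read from the data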
Target sequence (P55789 whole entry, looked up): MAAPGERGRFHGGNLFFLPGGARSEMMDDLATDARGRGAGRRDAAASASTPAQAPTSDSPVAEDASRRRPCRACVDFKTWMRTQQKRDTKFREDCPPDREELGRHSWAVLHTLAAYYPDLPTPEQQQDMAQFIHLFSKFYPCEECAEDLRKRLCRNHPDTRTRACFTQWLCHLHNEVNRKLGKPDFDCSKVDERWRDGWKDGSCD
PfM18AAP inh: blocks P. falciparum M18 aspartyl aminopeptidase; recombinant PfM18AAP, H-Glu-NHMec fluorogenic cleavage; inhibition, % at 7.35 µM; 1.2% of 290,000 active; AID 1822;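 active means inhibition above the campaign mean inhibition over all tested compounds plus 3 SD, cut at about 28% in these data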;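 further: 0% = plate median of test compound wells and 100% = 2 mM ZnCl2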
Rtt109 HAT inh: C. albicans Rtt109 histone acetyltransferase inhibition; purified Rtt109/Vps75, ThioGlo CoA-SH fluorescence, 4 h; inhibition, % at 34.9 µM; 0.16% of 330,000 active; AID 540336;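 active means inhibition of at least 50% in every replicate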
Target sequence (Q5AAJ8 whole entry, looked up): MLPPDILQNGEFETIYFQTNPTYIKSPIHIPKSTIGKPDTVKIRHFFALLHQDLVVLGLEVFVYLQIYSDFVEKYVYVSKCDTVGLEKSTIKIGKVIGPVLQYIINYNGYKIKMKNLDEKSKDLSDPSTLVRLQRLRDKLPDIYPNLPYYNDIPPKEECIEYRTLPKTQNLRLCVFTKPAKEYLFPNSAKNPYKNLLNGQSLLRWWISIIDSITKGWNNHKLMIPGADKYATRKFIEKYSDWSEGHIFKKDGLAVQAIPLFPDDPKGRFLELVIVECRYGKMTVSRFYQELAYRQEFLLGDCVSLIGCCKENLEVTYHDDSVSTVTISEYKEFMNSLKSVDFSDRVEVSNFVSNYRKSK
HDAC3 inhib: blocks human histone deacetylase 3. O15379. recombinant HDAC3, fluorogenic peptide/trypsin coupled, fluorescence. inhibition, % at 8.3 µM. 0.15% of 320,000 active; in the data active means inhibition above about 26%, passing the limit was not always enough
UCH37 inh: blocks the human deubiquitinase UCH37 | inhibition, % (concentration not given with the values) | purified proteasome/UCH37, Ub-AMC cleavage fluorescence | Q9Y5K5 | AID 588478 | 0.33% of 330,000 active;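 active means mean inhibition over replicate wells above about 20%, limit read from the data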;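 further: 0% = compound-free wells with enzyme and 100% = wells lacking proteasome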
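Material: human UCH37 enzyme supplied as purified proteasome complex / Amount: 0.15 nM proteasome as dispensed / Buffer or medium: pH 7.4 Tris-HCl (50 mM) with ovalbumin, ATP-MgCl2, DTT / Times: preincubation 30 min, reaction 25 min, room temperature / Technique: AMC fluorescence from Ub-AMC cleavage, excitation 355 nm, emission 460 nm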
An asterisk follows results filed as active. Rows were chosen to be rich in hits. Some 4.6% of all compounds tested hit in one or more screens of this group.

Screening COc1ccc(-n2nnc3c(SCC(=O)Nc4ccc5c(c4)OCCO5)ncnc32)cc1 returned ALR H2O2 inh 99*, PfM18AAP inh -5, HDAC3 inhib 6 and UCH37 inh 1.
`COc1ccc(Br)cc1C1CC(=O)N2CN(C)CSC2=C1C#N` (stereo unspecified) gave FAS TE block -2, ALR H2O2 inh -14, PfM18AAP inh 26, Rtt109 HAT inh 4, HDAC3 inhib 2 and UCH37 inh -1.
Screening Cn1c(N)c(C(=O)Nc2ccccc2)c(=O)[nH]c1=O returned ALR H2O2 inh -11, HDAC3 inhib -1 and UCH37 inh 2.
`CCNC(=S)NNC(=O)c1csc(CC)c1` gave FAS TE block -4, ALR H2O2 inh 33, PfM18AAP inh 31*, Rtt109 HAT inh -3, HDAC3 inhib 7 and UCH37 inh 5.
`Nn1c(SCC(=O)Nc2cccc(C(F)(F)F)c2)nncc1=O` gave FAS TE block -28, ALR H2O2 inh 97*, PfM18AAP inh 13, Rtt109 HAT inh -14, HDAC3 inhib -9 and UCH37 inh 6.
For O=[N+]([O-])c1cc(C=NNc2nc3ccccc3[nH]2)c(O)cc1O the results were UCH37 inh 16.
CCCCNc1c(-c2ccc(SC(C)CC)cc2)nc2cnccn12 (stereo unspecified) was read as FAS TE block 55*, ALR H2O2 inh 67, Rtt109 HAT inh -3, HDAC3 inhib 32* and UCH37 inh -126.
For CCOC(=O)C1=C(N)n2c(sc(=Cc3ccco3)c2=O)=C(C(=O)OC(C)C)C1c1ccco1 (stereo unspecified) the results were UCH37 inh 9.
C/C(=N\Nc1cccc(Cl)c1)c1ccncc1 was read as FAS TE block 6, ALR H2O2 inh 99*, PfM18AAP inh 7, Rtt109 HAT inh 3 and HDAC3 inhib 1.
For Cc1cc2c(N3CCCCC3C)ncnc2s1 (stereo unspecified) the results were FAS TE block -3, ALR H2O2 inh 97*, PfM18AAP inh 4, Rtt109 HAT inh -1, HDAC3 inhib 4 and UCH37 inh 0.
For Oc1[nH]c2ccccc2c1C=NCC1CCCO1 (stereo unspecified) the results were FAS TE block -11, ALR H2O2 inh 98*, PfM18AAP inh 9, Rtt109 HAT inh 2, HDAC3 inhib 0 and UCH37 inh 10.
Screening COc1cc(C(=O)NCC(c2cccnc2)N2CCN(c3ccccc3)CC2)cc(OC)c1OC (stereo unspecified) returned FAS TE block -5, ALR H2O2 inh 99*, PfM18AAP inh -5, Rtt109 HAT inh -5 and UCH37 inh 0.
For COc1ccc(S(=O)(=O)CCC(=O)N2CCN(c3ccc([N+](=O)[O-])cc3)CC2)cc1 the results were FAS TE block 5, ALR H2O2 inh 3, PfM18AAP inh 5, Rtt109 HAT inh -2, HDAC3 inhib 5 and UCH37 inh 6.
Screening CN(C)C=Nc1c(C#N)cnn1-c1ncnc2sc(-c3ccccc3)cc12 returned UCH37 inh -8.
`O=C1OCC(CO)(CO)N=C1NNc1ccc(Cl)c(Cl)c1` gave FAS TE block -6, ALR H2O2 inh 100*, PfM18AAP inh 11, Rtt109 HAT inh 3, HDAC3 inhib -1 and UCH37 inh 9.
For CC(=NNC(=O)c1nc(C)cc(C)n1)c1ccccc1 the results were UCH37 inh 4.
CCOc1ccc(-c2c(C(=O)NN=Cc3ccc(C)cc3)nnn2-c2nonc2N)cc1 was read as UCH37 inh 2.
For CCOc1ccc(/C=N/Nc2nc(N3CCCC3)nc(N3CCCC3)n2)cc1OC the results were FAS TE block 0, ALR H2O2 inh -26, PfM18AAP inh 0, Rtt109 HAT inh -10 and HDAC3 inhib -6.
For COc1cc(/C=N/NC(=O)C2C3CCCCC32C)cc(Br)c1O (stereo unspecified) the results were FAS TE block -1, ALR H2O2 inh 86*, PfM18AAP inh 10, Rtt109 HAT inh 3 and HDAC3 inhib -4.
CC(Cn1nnc([N+](=O)[O-])n1)=NNC(=O)c1cccc(Cl)c1 was read as UCH37 inh 2.
Screening O=C(NN=Cc1ccco1)c1cncc(Br)c1 returned UCH37 inh 4.
Cc1ccc(NC(=O)CSCc2cc(=O)n3nc(C4CC4)sc3n2)cc1 was read as FAS TE block -1, ALR H2O2 inh 99*, PfM18AAP inh 2, Rtt109 HAT inh -10, HDAC3 inhib 2 and UCH37 inh 3.
Screening Cc1ccc(N2CCN(N=Cc3ccncc3)CC2)cc1 returned UCH37 inh 2.
For COc1cccc(-c2nc(CS(=O)(=O)CC(=O)NCCCN3C(C)CCCC3C)c(C)o2)c1 (stereo unspecified) the results were FAS TE block -6, ALR H2O2 inh 11, PfM18AAP inh -9, Rtt109 HAT inh 7, HDAC3 inhib 2 and UCH37 inh 1.
Cc1noc2ncc(C(=O)c3cc(F)ccc3O)cc12 was read as FAS TE block -7, ALR H2O2 inh -3, PfM18AAP inh 4, Rtt109 HAT inh 8, HDAC3 inhib 1 and UCH37 inh 0.
Screening Cc1nn(CC2CCCCC2)c(N)c1-c1ccccc1 returned FAS TE block 0, ALR H2O2 inh 98*, PfM18AAP inh -4, Rtt109 HAT inh 1, HDAC3 inhib 8 and UCH37 inh 1.
O=C(Nc1ccc2c(c1)nc1n2CCOC1)c1ccccc1 was read as FAS TE block -4, PfM18AAP inh 7, Rtt109 HAT inh 1, HDAC3 inhib 1 and UCH37 inh 2.
For CC(=O)Nc1ccc(S(=O)(=O)NNC(=O)c2cc3c4ccccc4n(C)c3s2)cc1 the results were FAS TE block 2, ALR H2O2 inh 98*, PfM18AAP inh 6, Rtt109 HAT inh -13, HDAC3 inhib -1 and UCH37 inh -9.
O=C1c2cccc([N+](=O)[O-])c2C(=O)N1C1CCCCC1 was read as FAS TE block 15, ALR H2O2 inh 98*, PfM18AAP inh 1, Rtt109 HAT inh -5, HDAC3 inhib -5 and UCH37 inh 2.
CCN(CC)c1ccc(NC(=O)CC2Oc3ccccc3NC2=O)c(C)c1 (stereo unspecified) was read as FAS TE block -2, ALR H2O2 inh 98*, PfM18AAP inh 14, Rtt109 HAT inh 21, HDAC3 inhib -1 and UCH37 inh 6.
For CCCc1c(C(=O)NN=C/C(C)=C/c2ccccc2)nnn1-c1nonc1N the results were UCH37 inh 4.
For C=CCn1c(SCC(=O)c2ccc(O)c(O)c2)nnc1-c1cccc(C)c1 the results were FAS TE block -7, ALR H2O2 inh 70, Rtt109 HAT inh 7, HDAC3 inhib 5 and UCH37 inh 7.
Screening CCN(CC)c1ccc(C=NNc2nn[nH]n2)cc1 returned UCH37 inh -25.
`O=C(NCC(=O)N1CCCCC1)c1ccc2ccccc2c1` gave FAS TE block -6, ALR H2O2 inh 1, PfM18AAP inh -12, Rtt109 HAT inh 52*, HDAC3 inhib 2 and UCH37 inh 3.
